# In ChEMBL document CHEMBL1138529, “Efficacy, pharmacokinetics, and metabolism of tetrahydroquinoline inhibitors of Plasmodium falciparum protein farnesyltransferase” (Antimicrob Agents Chemother, 2007):
# Tests used:
# Blood [1] = assay: Drug level in bile duct cannulated Sprague-Dawley rat blood at 35 mg/kg, po after 18 hrs; format: ADME, organism-based; parameters: dose 35 mg/kg, route oral; conditions: in vivo
# How it was run: (§1)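 Male Sprague-Dawley rats (~350 g), jugular vein and bile duct cannulated, 1 week recovery; three per compound dosed by oral gavage with 35 mg/kg in 3% EtOH-7% Tween 80-90% normal saline plus 80 μCi/kg 14C tracer. Plasma and blood cells sampled over 18 h; radioactivity by liquid scintillation, reported as mean μg base equivalents/g.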
# Rattus norvegicus [2] = assay: Plasma concentration in bile duct cannulated Sprague-Dawley rat at 35 mg/kg, po after 1 hr; format: ADME, organism-based; parameters: dose 35 mg/kg, route oral; conditions: in vivo
# How it was run: (§2)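 Male Sprague-Dawley rats, about 350 g, with jugular and bile-duct cannulae, allowed 1 week recovery; three per compound. Oral gavage 35 mg/kg in 3% EtOH-7% Tween 80-90% saline with 80 μCi/kg 14C tracer. Monitored 18 h. Plasma and blood-cell radioactivity measured by liquid scintillation counting and given as μg base equivalents/g.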
# Blood [3] = assay: Drug level in bile duct cannulated Sprague-Dawley rat blood at 35 mg/kg, po after 6 hrs; format: ADME, organism-based; parameters: dose 35 mg/kg, route oral; conditions: in vivo; how it was run: as §1
# [4] = Drug metabolism in bile duct cannulated Sprague-Dawley rat assessed as radioactive drug recovery in carcass at 35 mg/kg, po after 18 hrs; format: ADME, organism-based; parameters: dose 35 mg/kg, route oral; conditions: in vivo
# How it was run: (§3)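 Male bile-duct- and jugular-cannulated Sprague-Dawley rats (~350 g, three per compound) given 35 mg/kg 14C-labelled compound orally (80 μCi/kg) in 3% EtOH-7% Tween 80-90% saline. Urine, feces and bile collected for 18 h, cages washed with methanol-water, animals autopsied; radioactivity per matrix by liquid scintillation counting as mean % of dose.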
# Rattus norvegicus [5] = assay: Plasma concentration in bile duct cannulated Sprague-Dawley rat at 35 mg/kg, po after 3 hrs; format: ADME, organism-based; parameters: dose 35 mg/kg, route oral; conditions: in vivo; how it was run: as §2
# Blood [6] = assay: Drug level in bile duct cannulated Sprague-Dawley rat blood at 35 mg/kg, po after 1 hr; format: ADME, organism-based; parameters: dose 35 mg/kg, route oral; conditions: in vivo; how it was run: as §1
# Blood [7] = assay: Drug level in bile duct cannulated Sprague-Dawley rat blood at 35 mg/kg, po after 2 hrs; format: ADME, organism-based; parameters: dose 35 mg/kg, route oral; conditions: in vivo; how it was run: as §1
# Rattus norvegicus [8] = assay: Plasma concentration in bile duct cannulated Sprague-Dawley rat at 35 mg/kg, po after 2 hrs; format: ADME, organism-based; parameters: dose 35 mg/kg, route oral; conditions: in vivo; how it was run: as §2
# Blood [9] = assay: Drug level in bile duct cannulated Sprague-Dawley rat blood at 35 mg/kg, po after 0.5 hrs; format: ADME, organism-based; parameters: dose 35 mg/kg, route oral; conditions: in vivo; how it was run: as §1
# [10] = Drug metabolism in bile duct cannulated Sprague-Dawley rat assessed as radioactive drug recovery in bile at 35 mg/kg, po after 18 hrs; format: ADME, organism-based; parameters: dose 35 mg/kg, route oral; conditions: in vivo; how it was run: as §3
# Rattus norvegicus [11] = assay: Plasma concentration in bile duct cannulated Sprague-Dawley rat at 35 mg/kg, po after 0.5 hrs; format: ADME, organism-based; parameters: dose 35 mg/kg, route oral; conditions: in vivo; how it was run: as §2
# Rattus norvegicus [12] = assay: Plasma concentration in bile duct cannulated Sprague-Dawley rat at 35 mg/kg, po after 18 hrs; conditions: in vivo
# [13] = Drug metabolism in bile duct cannulated Sprague-Dawley rat assessed as radioactive drug recovery in urine at 35 mg/kg, po after 18 hrs; format: ADME, organism-based; parameters: dose 35 mg/kg, route oral; conditions: in vivo; how it was run: as §3
# [14] = Drug metabolism in bile duct cannulated Sprague-Dawley rat assessed as radioactive drug recovery in feces at 35 mg/kg, po after 18 hrs; format: ADME, organism-based; parameters: dose 35 mg/kg, route oral; conditions: in vivo; how it was run: as §3
# Rattus norvegicus [15] = assay: Toxicity in bile duct cannulated Sprague-Dawley rat assessed as incidence of adverse events at 35 mg/kg, po after 18 hrs; format: organism-based; parameters: dose 35 mg/kg, route oral; conditions: in vivo; how it was run: as §2
# Rattus norvegicus [16] = assay: Drug metabolism in bile duct cannulated Sprague-Dawley rat assessed as radioactive drug recovery at 35 mg/kg, po after 18 hrs; format: ADME, organism-based; parameters: dose 35 mg/kg, route oral; conditions: in vivo; how it was run: as §3
# Rattus norvegicus [17] = assay: Plasma concentration in bile duct cannulated Sprague-Dawley rat at 35 mg/kg, po after 4 hrs; format: ADME, organism-based; parameters: dose 35 mg/kg, route oral; conditions: in vivo; how it was run: as §2
# Blood [18] = assay: Drug level in bile duct cannulated Sprague-Dawley rat blood at 35 mg/kg, po after 3 hrs; format: ADME, organism-based; parameters: dose 35 mg/kg, route oral; conditions: in vivo; how it was run: as §1
# Rattus norvegicus [19] = assay: Plasma concentration in bile duct cannulated Sprague-Dawley rat at 35 mg/kg, po after 6 hrs; format: ADME, organism-based; parameters: dose 35 mg/kg, route oral; conditions: in vivo; how it was run: as §2
# Blood [20] = assay: Drug level in bile duct cannulated Sprague-Dawley rat blood at 35 mg/kg, po after 4 hrs; format: ADME, organism-based; parameters: dose 35 mg/kg, route oral; conditions: in vivo; how it was run: as §1
# [21] = Drug metabolism in bile duct cannulated Sprague-Dawley rat assessed as radioactive drug recovery in gastrointestinal tract at 35 mg/kg, po after 18 hrs; format: ADME, organism-based; parameters: dose 35 mg/kg, route oral; conditions: in vivo; how it was run: as §3
# [22] = Inhibition of Plasmodium falciparum protein farnesyltransferase by SPA method
# [23] = Permeability from apical to basolateral side in human Caco-2 cells; format: ADME, cell-based; conditions: read-out: permeability
# [24] = AUC in BALB/c mouse at 50 mg/kg, po; format: ADME, organism-based; parameters: dose 50 mg/kg, route oral; conditions: plasma
# How it was run: (§4)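 Three female BALB/c mice (lines for mice, 8–10 weeks) or three female Sprague-Dawley rats (10–12 weeks) per group; 50 mg/kg oral gavage in 3% EtOH-7% Tween 80-90% normal saline. Plasma sampled at set times (tail bleed in mice, saphenous vein in rats), extracted with acetonitrile plus internal standard, quantified by LC/MS; AUC as mean of three animals.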
# Plasmodium falciparum [25] = assay: Antiplasmodial activity against chloroquine-resistant Plasmodium falciparum K1 by [3H]hypoxanthine uptake; format: functional; conditions: read-out: ED50 (the source's name)
# How it was run: (§5)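 Asynchronous cultures at 0.5% parasitemia and 0.5% hematocrit in RPMI 1640 with 20% heat-inactivated human A+ plasma, exposed to serially diluted inhibitor (top final 5 μM, from DMSO stock) under 5% CO2/5% O2/90% N2 at 37°C for 48 h. [3H]hypoxanthine was then added for 24 h and harvested counts were background-subtracted against DMSO-only controls. ED50 came from linear regression, as the mean of duplicates.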
# [26] = Metabolic stability in rat liver microsomes; format: ADME, Microsome
# How it was run: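 Pooled female liver microsomes at 0.5 mg/ml in 0.1 M potassium phosphate pH 7.4, 3 mM MgCl2, 1 mM EDTA, with NADPH regenerating system (1 mM NADP+, 5 mM glucose-6-phosphate, 1 U/ml G6PDH). Preincubated 10 min at 37°C, then compound added to 1 μM final. Time points quenched with 3 volumes acetonitrile plus internal standard; parent quantified by LC/MS; half-life reported.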
# [27] = AUC in Sprague-Dawley rat at 50 mg/kg, po; format: ADME, organism-based; parameters: dose 50 mg/kg, route oral; conditions: plasma; how it was run: as §4
# [28] = Elimination half life in BALB/c mouse at 50 mg/kg, po; format: ADME, organism-based; parameters: dose 50 mg/kg, route oral; conditions: in vivo, read-out: beta t1/2
# How it was run: (§6)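 50 mg/kg by oral gavage in 3% EtOH-7% Tween 80-90% normal saline to groups of three females (BALB/c mice, 8–10 weeks, tail bleed; Sprague-Dawley rats, 10–12 weeks, saphenous vein). Plasma extracted with acetonitrile/internal standard, LC/MS; means of three animals. Oral elimination half-life depends on absorption rate as well as elimination.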
# [29] = Oral bioavailability in Sprague-Dawley rat; format: ADME, organism-based; conditions: in vivo
# How it was run: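 Female Sprague-Dawley rats, 10-12 weeks, three per group. Oral gavage at 50 mg/kg and jugular-catheter i.v. dose at 2 mg/kg, both in 3% EtOH-7% Tween 80-90% saline. Plasma taken over time, acetonitrile extraction with internal standard, LC/MS. Bioavailability computed as oral AUC/i.v. AUC.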
# [30] = Elimination half life in Sprague-Dawley rat at 50 mg/kg, po; format: ADME, organism-based; parameters: dose 50 mg/kg, route oral; conditions: in vivo, read-out: beta t1/2; how it was run: as §6
# [31] = AUC in Sprague-Dawley rat at 2 mg/kg, iv; format: ADME, organism-based; parameters: dose 2 mg/kg, route intravenous; conditions: plasma
# How it was run: (§7)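 Three female Sprague-Dawley rats per group (10–12 weeks), jugular-vein catheterized; 2 mg/kg in 3% EtOH-7% Tween 80-90% normal saline given through the catheter. Plasma drawn from the catheter at set times, acetonitrile extraction with internal standard, LC/MS quantification.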
# Plasmodium falciparum [32] = assay: Antiplasmodial activity against chloroquine-sensitive Plasmodium falciparum 3D7 by [3H]hypoxanthine uptake; format: functional; conditions: read-out: ED50 (the source's name); how it was run: as §5
# [33] = Cmax in Sprague-Dawley rat at 50 mg/kg, po; format: ADME, organism-based; parameters: dose 50 mg/kg, route oral; conditions: in vivo; how it was run: as §6
# [34] = Elimination half life in Sprague-Dawley rat at 2 mg/kg, iv; format: ADME, organism-based; parameters: dose 2 mg/kg, route intravenous; conditions: in vivo, read-out: beta t1/2; how it was run: as §7
SMILES,Drug uptake (Blood [1]),Cp (Rattus norvegicus [2]),Drug uptake (Blood [3]),Cp (Rattus norvegicus [5]),Drug uptake (Blood [6]),Drug uptake (Blood [7]),Cp (Rattus norvegicus [8]),Drug uptake (Blood [9]),Drug uptake [10],Cp (Rattus norvegicus [11]),Cp (Rattus norvegicus [12]),Drug uptake [13],Drug uptake [14],Activity (Rattus norvegicus [15]),Drug uptake (Rattus norvegicus [16]),Drug uptake (Blood [18]),Drug uptake (Blood [20]),Drug uptake [21],further results
Cn1cncc1CN1CC(N(CC2CCN(C(=O)OC(C)(C)C)CC2)S(=O)(=O)c2ccccn2)Cc2cc([14C]#N)ccc21 (configuration not stated),0.344 ug base equiv/g,2.01 ug base equiv/g,0.623 ug base equiv/g,2.2 ug base equiv/g,0.909 ug base equiv/g,1.03 ug base equiv/g,2.14 ug base equiv/g,0.442 ug base equiv/g,26.2%,1.5 ug base equiv/g,0.34 ug base equiv/g,4.3%,26.7%,Non-toxic,92.2%,0.821 ug base equiv/g,0.729 ug base equiv/g,18.2%,Drug uptake [4]: 9.7%; Cp (Rattus norvegicus [17]): 1.92 ug base equiv/g; Cp (Rattus norvegicus [19]): 1.23 ug base equiv/g
Cn1cncc1CN1CC(N(CCn2cccc2)S(=O)(=O)c2ccccn2)Cc2cc([14C]#N)ccc21 (configuration not stated),0.243 ug base equiv/g,1.36 ug base equiv/g,0.063 ug base equiv/g,0.237 ug base equiv/g,0.493 ug base equiv/g,0.344 ug base equiv/g,0.723 ug base equiv/g,0.566 ug base equiv/g,27.1%,1.38 ug base equiv/g,0.351 ug base equiv/g,1.6%,33.7%,Non-toxic,104%,0.221 ug base equiv/g,0.073 ug base equiv/g,40.3%,–
Cn1cncc1CN1CC(N(CC2CCN(C(=O)OC(C)(C)C)CC2)S(=O)(=O)c2ccccn2)Cc2cc(C#N)ccc21 (configuration not stated),–,–,–,–,–,–,–,–,–,–,–,–,–,–,–,–,–,–,IC50 [22]: 1.5 nM; Papp A→B [23]: 15.5 ×10⁻⁶ cm/s; AUC [24]: 11.8 µM·h; EC50 (Plasmodium falciparum [25]): 180 nM; half-life [26]: 10 min; AUC [27]: 30.1 µM·h; half-life [28]: 54 min; bioavailability [29]: 124%; half-life [30]: 151 min; AUC [31]: 0.967 µM·h; EC50 (Plasmodium falciparum [32]): 155 nM; Cmax [33]: 6.3 µM; half-life [34]: 55 min
